In brackets after ≈: the same amount, converted by molar mass. Activity calls are given as the source filed them. The calls are words filed in the database; no cut-off is given here.
How the values were obtained:
[1] = system: Bemisia tabaci; experiment: Insecticidal activity against Bemisia tabaci (sweet potato whitefly) second-instar larvae infested five weeks old cotton plants followed by compound 250 ppm compound spraying after insect oviposit assessed as insect mortality measured 13 days post compound treatment under green house conditions; format: functional
[2] = system: Spodoptera exigua; experiment: Insecticidal activity against Spodoptera exigua second-instar larvae feeded on 400 ppm compound treated lepidopteran diet assessed as insect mortality measured 5 days post compound treatment under green house conditions; format: functional; settings: at 400 ppm
[3] = system: Trichoplusia ni
[4] = system: Heliothis virescens
[5] = system: Tetranychus urticae
[6] = system: Aphis gossypii
[7] = system: Heliothis virescens; experiment: Insecticidal activity against Heliothis virescens (tobacco budworm) second-instar larvae infested on 400 ppm compound pre-treated cotton cotyledon disk assessed as insect mortality measured 5 days post compound treatment under green house conditions; format: functional
[8] = system: Aphis gossypii; experiment: Insecticidal activity against Aphis gossypii (cotton aphid) infested one week old Crookneck squash plants assessed as insect mortality at 50 ppm measured after 3 days post compound application under green house conditions; format: functional; settings: 72 h
[9] = system: Spodoptera exigua
[10] = system: Trichoplusia ni; experiment: Insecticidal activity against Trichoplusia ni (cabbage looper) second-instar larvae infested on 400 ppm compound pre-treated cabbage leaf disk assessed as insect mortality measured 5 days post compound treatment under green house conditions; format: functional; settings: at 400 ppm
[11] = system: Bemisia tabaci
[12] = system: Trichoplusia ni; experiment: Insecticidal activity against Trichoplusia ni (cabbage looper) second-instar larvae infested on compound pre-treated cabbage leaf disk assessed as insect mortality measured 5 days post compound treatment under green house conditions; format: functional; settings: for LC50: Trichoplusia ni, foliar
Procedure, shortened: (§1)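 Leaf disks treated, air-dried and placed singly in cups. Cotton cotyledon disks each get one second-instar tobacco budworm larva; cabbage leaf disks each get one second-instar cabbage looper larva. Cups are capped and held in a growth chamber at 25 °C, 50-55% RH, 14 h light/10 h dark for 5 days.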

[13] = system: Spodoptera exigua; experiment: Insecticidal activity against Spodoptera exigua second-instar larvae feeded on compound treated lepidopteran diet assessed as insect mortality measured 5 days post compound treatment under green house conditions; format: functional; settings: for LC50: Spodoptera exigua, 120 h
[14] = system: Heliothis virescens; experiment: Insecticidal activity against Heliothis virescens (tobacco budworm) second-instar larvae infested on compound pre-treated cotton cotyledon disk assessed as insect mortality measured 5 days post compound treatment under green house conditions; format: functional; settings: Heliothis virescens; procedure, shortened: as §1
[15] = system: Tetranychus urticae; experiment: Insecticidal activity against female Tetranychus urticae (two-spotted spider mite) infested cotton leaf disks followed by 2.5 ppm compound spraying after oviposit assessed as insect mortality measured after 6 days post compound application under green house conditions; format: functional; settings: foliar, 144 h
[16] = system: Myzus persicae; experiment: Insecticidal activity against Myzus persicae (green peach aphid) assessed as insect mortality at 50 ppm; format: functional
[17] = system: Aphis gossypii; experiment: Insecticidal activity against Aphis gossypii (cotton aphid) infested one week old Crookneck squash plants assessed as insect mortality measured after 3 days post compound application under green house conditions; format: functional; settings: for LC50: Aphis gossypii, 72 h

| Compound | mortality [1] | mortality [2] | mortality [3] | mortality [4] | mortality [5] | mortality [6] | mortality [7] | mortality [9] | mortality [10] | mortality [11] | further results |
| --- | --- | --- | --- | --- | --- | --- | --- | --- | --- | --- | --- |
| Cn1nc(-c2c(F)cccc2Cl)nc1-c1cc(Br)c(-c2cccc(OC(F)(F)F)c2)s1 | <50% | <50% | inactive | inactive | inactive | inactive | – | – | – | – | – |
| Cc1cc(C2CCC(OC(=O)C(F)(F)Br)CC2)sc1-c1nc(-c2c(F)cccc2Cl)nn1C (centres undefined) | – | <50% | inactive | inactive | inactive | inactive | – | – | – | – | – |
| Cc1cc(C2=CCC(O)CC2)sc1-c1nc(-c2c(F)cccc2Cl)nn1C (centres undefined) | <50% | – | inactive | – | inactive | – | <50% | inactive | – | – | mortality at 50 ppm [8]: < 50% |
| Cn1nc(-c2c(F)cccc2Cl)nc1-c1ccc(-c2cccc(OC(F)(F)F)c2)s1 | – | <50% | – | inactive | inactive | inactive | – | – | 80% | inactive | – |
| Cc1cc(-c2ccc(Cl)c(F)c2)sc1-c1nc(-c2c(F)cccc2Cl)nn1C | – | 90% | – | – | – | – | 90% | – | 90% | inactive | LC90 [12]: 40.3 ppm; LC50 [12]: 30.2 µg/mL (≈ 69.2 µM); LC90 [13]: 323 ppm; LC50 [13]: 65 µg/mL (≈ 149 µM); LC50 [14]: 19.4 µg/mL (≈ 44.5 µM); mortality at 2.5 ppm [15]: 90%; LC50 [16]: 89 µg/mL (≈ 204 µM); LC90 [17]: 933 ppm; LC50 [17]: 0.923 µg/mL (≈ 2.12 µM); mortality at 50 ppm [8]: 80% |
| COc1ccc(-c2ccc(-c3nc(-c4c(F)cccc4F)nn3C)s2)cc1 | – | 90% | – | inactive | inactive | inactive | – | – | <50% | inactive | – |
| Cn1nc(-c2c(F)cccc2F)nc1-c1ccc(-c2ccc(OC(F)(F)F)cc2)s1 | – | – | – | – | inactive | inactive | 90% | inactive | 90% | inactive | – |
| Cc1sc(-c2nc(-c3c(F)cccc3Cl)nn2C)c(C)c1-c1ccc(O)cc1 | <50% | – | inactive | – | inactive | inactive | <50% | inactive | – | – | – |
| Cn1nc(-c2c(F)cccc2F)nc1-c1ccc(-c2ccc(C(C)(F)F)cc2Cl)s1 | – | – | inactive | inactive | inactive | inactive | – | inactive | – | inactive | – |
| CC1(C)C(C=C(Cl)Cl)C1C(=O)OC(C#N)c1cccc(Oc2ccccc2)c1 (stereo not drawn) [ALPHA-CYPERMETHRIN] | – | – | – | – | – | – | – | – | – | – | LC50 [12]: 0.6 µg/mL (≈ 1.44 µM); LC50 [13]: 1.6 µg/mL (≈ 3.84 µM); LC50 [14]: 1.3 µg/mL (≈ 3.12 µM) |
| Cn1nc(-c2c(F)cccc2Cl)nc1-c1sc(-c2ccc(O)cc2)cc1Cl | – | – | inactive | – | inactive | – | 60% | inactive | – | inactive | mortality at 50 ppm [8]: < 50% |
| Cn1nc(-c2c(F)cccc2F)nc1-c1sc(-c2ccc(C(F)(F)F)cc2)cc1Cl | – | – | – | – | – | inactive | 90% | inactive | <50% | inactive | mortality at 2.5 ppm [15]: 90% |
| Cc1c(-c2ccc(OC(F)(F)C(F)Cl)cc2)csc1-c1nc(-c2c(F)cccc2Cl)nn1C (centres undefined) | 90% | 80% | – | – | – | – | 90% | – | 70% | – | LC50 [12]: < 1.56 µg/mL; LC50 [13]: 1.56 µg/mL (≈ 3.02 µM); LC50 [14]: 4.38 µg/mL (≈ 8.48 µM); mortality at 2.5 ppm [15]: 90%; LC50 [16]: < 5 µg/mL; LC50 [17]: < 5 µg/mL; mortality at 50 ppm [8]: 80% |
| Cc1cc(C2CCC(O)CC2)sc1-c1nc(-c2c(F)cccc2Cl)nn1C (centres undefined) | 50% | – | inactive | – | inactive | inactive | <50% | inactive | – | – | – |
| Cn1nc(-c2c(F)cccc2F)nc1-c1cc(-c2ccccc2)c(C(F)(F)F)s1 | – | 50% | inactive | inactive | inactive | inactive | – | – | – | – | – |
| Cn1nc(-c2c(F)cccc2Cl)nc1-c1cc(Br)c(-c2ccc(C(F)(F)F)cc2)s1 | – | – | inactive | inactive | inactive | inactive | – | inactive | – | inactive | – |
| Cn1nc(-c2c(F)cccc2F)nc1-c1ccc(-c2ccc(F)c(F)c2)s1 | – | – | inactive | inactive | inactive | inactive | – | inactive | – | inactive | – |
| Cc1c(-c2ccc(OC(F)(F)F)cc2)csc1-c1nc(-c2c(F)cccc2Cl)nn1C | 90% | 90% | – | – | – | – | 90% | – | 90% | – | LC50 [12]: 15.8 µg/mL (≈ 33.8 µM); LC50 [13]: 21.9 µg/mL (≈ 46.8 µM); LC50 [14]: > 400 µg/mL; mortality at 2.5 ppm [15]: 90%; LC50 [16]: 23.3 µg/mL (≈ 49.8 µM); LC90 [17]: 22.2 ppm; LC50 [17]: 0.07 µg/mL (≈ 0.15 µM); mortality at 50 ppm [8]: 90% |
| Cc1ccc(-c2ccc(-c3nc(-c4c(F)cccc4Cl)nn3C)s2)cc1 | <50% | – | inactive | inactive | inactive | inactive | – | inactive | – | – | – |
| Cn1nc(-c2c(F)cccc2Cl)nc1-c1ccc(-c2ccc(F)cc2)s1 | <50% | <50% | – | inactive | inactive | inactive | – | – | 80% | – | – |
| Cc1ccc(-c2sc(-c3nc(-c4c(F)cccc4Cl)nn3C)cc2Br)cc1 | <50% | <50% | inactive | inactive | inactive | inactive | – | – | – | – | – |
| Cn1nc(-c2c(F)cccc2Cl)nc1-c1cc(Br)c(-c2ccc(OC(F)(F)F)cc2)s1 | <50% | – | – | – | – | inactive | 90% | inactive | 90% | – | mortality at 2.5 ppm [15]: 90% |
| Cn1nc(-c2c(F)cccc2Cl)nc1-c1ccc(-c2cccc(C(F)(F)F)c2)s1 | – | – | inactive | inactive | inactive | inactive | – | inactive | – | inactive | – |
| Cc1cc(-c2ccc3c(c2)OC(F)(F)O3)sc1-c1nc(-c2c(F)cccc2Cl)nn1C | <50% | 80% | inactive | inactive | inactive | inactive | – | – | – | – | – |
| O=[N+]([O-])/N=C1\NCCN1Cc1ccc(Cl)nc1 [IMIDACLOPRID] | – | – | – | – | – | – | – | – | – | – | LC50 [16]: 1.7 µg/mL (≈ 6.65 µM); LC50 [17]: 0.05 µg/mL (≈ 0.196 µM) |
| Cn1nc(-c2c(F)cccc2Cl)nc1-c1ccc(-c2ccc(C(F)(F)F)cc2)s1 | – | – | inactive | inactive | – | inactive | – | inactive | – | inactive | mortality at 2.5 ppm [15]: 80% |
| Cc1cc(-c2ccc(Cl)c(Cl)c2)sc1-c1nc(-c2c(F)cccc2Cl)nn1C | – | 70% | – | inactive | inactive | inactive | – | – | 60% | inactive | – |
| Cn1nc(-c2c(F)cccc2Cl)nc1-c1cc(Br)c(-c2cccc(C(F)(F)F)c2)s1 | – | <50% | inactive | inactive | inactive | inactive | – | – | – | inactive | – |
| Cc1cc(C2=CCC(OC(F)(F)C(F)Br)CC2)sc1-c1nc(-c2c(F)cccc2Cl)nn1C (centres undefined) | – | <50% | inactive | inactive | inactive | – | – | – | – | – | mortality at 50 ppm [8]: < 50% |
| Cc1ccc(-c2cc(Cl)c(-c3nc(-c4c(F)cccc4F)nn3C)s2)cc1 | – | – | inactive | – | – | inactive | 80% | inactive | – | inactive | mortality at 2.5 ppm [15]: 90% |
